Experimental data as given in ChEMBL document CHEMBL3525987, “Assessment of exposure of metabolites in preclinical species and humans at steady state from the single-dose radiolabeled absorption, distribution, metabolism, and excretion studies: a case study” (Drug Metab Dispos, 2012).

Columns and labels:
[1] = Half life in human plasma at 100 mg, po administered as single dose by LC-MS/MS analysis; format: ADME, organism-based; design: dosed compound name [14C]lixivaptan
In short: (§1)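 Single oral 100 mg [14C]drug to healthy male volunteers; plasma at 0.25-144 h. Parent by validated LC-MS/MS, total radioactivity by LSC as ng-equiv/ml; Tmax from observed data; t1/2 = 0.693/kel from log-linear terminal regression.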

[2] = AUC(0 to t) in human plasma at 100 mg, po administered as single dose by LC-MS/MS analysis; format: ADME, organism-based; design: dosed compound name [14C]lixivaptan
In short: (§2)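 Fasted healthy males took one oral 100 mg (200 µCi) [14C]lixivaptan dose. Plasma was drawn from predose to 144 h. Total radioactivity was measured by LSC and converted to ng-equiv/ml via the dose specific activity; lixivaptan by validated LC-MS/MS. Noncompartmental analysis: Cmax observed; kel by log-linear regression; AUC0-t by linear trapezoid; extrapolation as Cest/kel.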

[3] = Tmax in male Sprague-Dawley rat plasma at 10 mg/kg, po administered as single dose via gavage by LC-MS/MS analysis; format: ADME, organism-based; design: dose 10 mg/kg, dosed compound name [14C]lixivaptan, route oral
In short: (§3)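 Jugular-vein cannulated SD rats (5/gender) given gavage [14C]drug 10 mg/kg in pluronic F68/water; K2EDTA blood 0.25-168 h with donor blood replacement. Parent by validated LC-MS/MS, radioactivity by LSC; Tmax observed; t1/2 = 0.693/kel by terminal log-linear regression.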

[4] = Half life in male Sprague-Dawley rat plasma at 10 mg/kg, po administered as single dose via gavage by LC-MS/MS analysis; format: ADME, organism-based; design: dose 10 mg/kg, dosed compound name [14C]lixivaptan, route oral; in short: as §3
[5] = AUC(0 to infinity) in male Sprague-Dawley rat plasma at 10 mg/kg, po administered as single dose via gavage by LC-MS/MS analysis; format: ADME, organism-based; design: time infinity, dose 10 mg/kg, dosed compound name [14C]lixivaptan, route oral
In short: (§4)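 Jugular-cannulated Sprague-Dawley rats (5/gender) were fasted 18 h and gavaged once with 10 mg/kg [14C]lixivaptan suspended in water/pluronic F68. K2EDTA blood was taken at 0.25–168 h, with donor blood replaced from 1 h on. Total radioactivity was read by LSC (ng-equiv/ml) and parent by validated LC-MS/MS. Noncompartmental Cmax, log-linear kel and trapezoidal AUC followed.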

[6] = Cmax in female Sprague-Dawley rat plasma at 10 mg/kg, po administered as single dose; format: ADME, organism-based; design: dose 10 mg/kg, dosed compound name [14C]lixivaptan, route oral; in short: as §4
[7] = Half life in female Sprague-Dawley rat plasma at 10 mg/kg, po administered as single dose via gavage by LC-MS/MS analysis; format: ADME, organism-based; design: dose 10 mg/kg, dosed compound name [14C]lixivaptan, route oral; in short: as §3
[8] = AUC(0 to t) in female Sprague-Dawley rat plasma at 10 mg/kg, po administered as single dose via gavage by LC-MS/MS analysis; format: ADME, organism-based; design: dose 10 mg/kg, dosed compound name [14C]lixivaptan, route oral; in short: as §4
[9] = Half life in male beagle dog plasma at 10 mg/kg, po administered as single dose by LC-MS/MS analysis; format: ADME, organism-based, Canis lupus familiaris; design: dose 10 mg/kg, dosed compound name [14C]lixivaptan, route oral
In short: (§5)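 Male beagles given 10 mg/kg [14C]drug oral suspension; jugular K2EDTA blood at 0.25-168 h. Parent by validated LC-MS/MS, total radioactivity by LSC; Tmax observed; t1/2 = 0.693/kel from terminal log-linear regression.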

[10] = AUC(0 to t) in male beagle dog plasma at 10 mg/kg, po administered as single dose by LC-MS/MS analysis; format: ADME, organism-based, Canis lupus familiaris; design: dose 10 mg/kg, dosed compound name [14C]lixivaptan, route oral
In short: (§6)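 Four male beagles were fasted 18 h and gavaged once with 10 mg/kg (2 ml/kg) [14C]lixivaptan as a 5.0 mg/ml water/pluronic F68 suspension. Jugular K2EDTA blood was sampled from 0.25 to 168 h. Plasma total radioactivity was counted by LSC as ng-equiv/ml and lixivaptan by validated LC-MS/MS. Noncompartmental Cmax, t1/2 and trapezoidal AUC were derived.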

[11] = AUC(0 to infinity) in male beagle dog plasma at 10 mg/kg, po administered as single dose by LC-MS/MS analysis; format: ADME, organism-based, Canis lupus familiaris; design: time infinity, dose 10 mg/kg, dosed compound name [14C]lixivaptan, route oral; in short: as §6
[12] = Cmax in human plasma at 100 mg, po administered as single dose by LC-MS/MS analysis; format: ADME, organism-based; design: dose 100 mg, route oral, dosed compound name [14C]lixivaptan; in short: as §2
Homo sapiens = assay: Drug concentration at steady state in human at 100 mg, po qd for 7 days by LC/MS/MS analysis; format: ADME, organism-based; design: dosed compound name Lixivaptan; conditions: in vivo, 168 h
In short: (§7)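 Phase 1 human study with lixivaptan 100 mg orally once daily and blood taken on the final day. Parent and two abundant metabolites were quantified in plasma with a validated LC-MS/MS assay.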

[13] = AUC at steady state in human at 100 mg, po qd for 7 days by LC/MS/MS analysis; format: ADME, organism-based; design: dosed compound name Lixivaptan; conditions: plasma; in short: as §7
[14] = Tmax in human plasma at 100 mg, po administered as single dose by LC-MS/MS analysis; format: ADME, organism-based; design: dosed compound name [14C]lixivaptan; in short: as §1
[15] = AUC(0 to infinity) in human plasma at 100 mg, po administered as single dose by LC-MS/MS analysis; format: ADME, organism-based; design: dose 100 mg, route oral, time infinity, dosed compound name [14C]lixivaptan; in short: as §2
[16] = Cmax in male Sprague-Dawley rat plasma at 10 mg/kg, po administered as single dose via gavage by LC-MS/MS analysis; format: ADME, organism-based; design: dose 10 mg/kg, dosed compound name [14C]lixivaptan, route oral; in short: as §4
[17] = AUC(0 to t) in male Sprague-Dawley rat plasma at 10 mg/kg, po administered as single dose via gavage by LC-MS/MS analysis; format: ADME, organism-based; design: dose 10 mg/kg, dosed compound name [14C]lixivaptan, route oral; in short: as §4
[18] = Tmax in female Sprague-Dawley rat plasma at 10 mg/kg, po administered as single dose via gavage by LC-MS/MS analysis; format: ADME, organism-based; design: dose 10 mg/kg, dosed compound name [14C]lixivaptan, route oral; in short: as §3
[19] = AUC(0 to infinity) in female Sprague-Dawley rat plasma at 10 mg/kg, po administered as single dose via gavage by LC-MS/MS analysis; format: ADME, organism-based; design: time infinity, dose 10 mg/kg, dosed compound name [14C]lixivaptan, route oral; in short: as §4
[20] = Tmax in male beagle dog plasma at 10 mg/kg, po administered as single dose by LC-MS/MS analysis; format: ADME, organism-based, Canis lupus familiaris; design: dose 10 mg/kg, dosed compound name [14C]lixivaptan, route oral; in short: as §5
[21] = Cmax in male beagle dog plasma at 10 mg/kg, po administered as single dose by LC-MS/MS analysis; format: ADME, organism-based, Canis lupus familiaris; design: dose 10 mg/kg, dosed compound name [14C]lixivaptan, route oral; in short: as §6

For `Cc1ccc(F)cc1C(=O)Nc1ccc(C(=O)N2Cc3cccn3Cc3ccccc32)c(Cl)c1` [LIXIVAPTAN], which half-life [1] is on record?
The half-life was 9.77 h.

What about the AUC(0-t) [2] of the same molecule?
The AUC(0-t) was 1540 ng·h/mL.

What about the Tmax [3] of the same molecule?
Its Tmax is 0.8 h.

What about the half-life [4] of the same molecule?
The half-life was 1.3 h.

And the AUC(0-inf) [5]?
Its AUC(0-inf) is 219 ng·h/mL.

What about the Cmax [6] of the same molecule?
The Cmax was 338 ng/mL.

What about the half-life [7] of the same molecule?
The half-life was 4.2 h.

What about the AUC(0-t) [8] of the same molecule?
Its AUC(0-t) is 1530 ng·h/mL.

What about the half-life [9] of the same molecule?
The half-life was 8.8 h.

And the AUC(0-t) [10]?
Its AUC(0-t) is 4700 ng·h/mL.

What about the AUC(0-inf) [11] of the same molecule?
Its AUC(0-inf) is 4870 ng·h/mL.

And the Cmax [12]?
The Cmax was 437 ng/mL.

What about the Css (Homo sapiens) of the same molecule?
Its Css is 514 ng/mL.

What about the AUC at 168 h [13] of the same molecule?
Its AUC at 168 h is 2960 ng·h/mL.

And the Tmax [14]?
The Tmax was 0.7 h.

And the AUC(0-inf) [15]?
Its AUC(0-inf) is 1570 ng·h/mL.

And the Cmax [16]?
Its Cmax is 91 ng/mL.

What about the AUC(0-t) [17] of the same molecule?
Its AUC(0-t) is 140 ng·h/mL.

And the Tmax [18]?
Its Tmax is 0.8 h.

What about the AUC(0-inf) [19] of the same molecule?
The AUC(0-inf) was 1890 ng·h/mL.

What about the Tmax [20] of the same molecule?
The Tmax was 0.8 h.

What about the Cmax [21] of the same molecule?
The Cmax was 759 ng/mL.
